According to ChEMBL document CHEMBL4184121, “Semisynthesis, cytotoxicity, antimalarial evaluation and structure-activity relationship of two series of triterpene derivatives” (Bioorg Med Chem Lett, 2018):

How the values were obtained:
[1] = Cytotoxicity against African green monkey Vero cells after 72 hrs by MTT assay; format: cell-based; details: chlorocebus sabaeus
Summary of the method: (§1)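 VERO (ATCC CCL-81) and HepG2 (ATCC HB-8065) cells were exposed for 24, 48 or 72 h to an […] dilution series from 400 to 1.56 μM. CC50 was taken from the concentration–response curve. Triplicates, with at least three independent cultures (n = 3).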

Plasmodium falciparum [2] = assay: Antiplasmodial activity against chloroquine-resistant Plasmodium falciparum W2 infected in human erythrocytes; format: functional, organism-based
Summary of the method: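 P. falciparum W2 grown in fresh human O+ erythrocytes at 2% hematocrit in complete medium, 37 °C. Compounds tested over a 100–3.12 µM dilution series. IC50 estimated from the dose-response curve relative to drug-free control wells (100% parasite viability). Artemisinin run in parallel as control. Triplicates, at least three independent cultures (n = 3).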

[3] = Cytotoxicity against human HepG2 cells after 72 hrs by MTT assay; format: cell-based; summary of the method: as §1
[4] = Selectivity index, ratio of CC50 for human HepG2 cells to IC50 for chloroquine-resistant Plasmodium falciparum W2; format: toxicity; details: read-out: Ratio CC50/IC50
Summary of the method: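 SI = HepG2 CC50 / W2 IC50. CC50 came from HepG2 growth inhibition over a 400–1.56 µM dilution series, read at 24, 48 and 72 h. IC50 came from the W2 erythrocyte assay (100–3.12 µM range). Triplicates, at least three independent cultures.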

Plasmodium falciparum [5] = assay: Antiplasmodial activity against Plasmodium falciparum assessed as potentiation of artemisinin-induced antimalarial activity by measuring dose reduction index relative to artemisinin alone; format: functional
Plasmodium falciparum [6] = assay: Antiplasmodial activity against Plasmodium falciparum assessed as combination index in presence of artemisinin; format: functional
Summary of the method: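 Chloroquine-resistant P. falciparum W2 was grown in fresh human O+ erythrocytes at 2% hematocrit in complete medium at 37 °C. Artemisinin was co-tested with the triterpene using the one-point Chou–Talalay method, at a minimum of one combination ratio. CI is the sum of the two FICs: ≤1 synergy, 1–2 additivity, >2 antagonism. Triplicates, n = 3 independent cultures.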

CCCC(=O)O[C@H]1CC[C@]2(C)[C@H]3CC=C4[C@@H]5[C@@H](C)[C@H](C)CC[C@]5(C(=O)OC)CC[C@@]4(C)[C@]3(C)CC[C@H]2C1(C)C
CC50 at 72 h [1]: > 400 µM
IC50 (Plasmodium falciparum [2]): > 100 µM
CC50 at 72 h [3]: > 400 µM

C=C(C)[C@@H]1CC[C@]2(C(=O)n3ccnc3)CC[C@]3(C)[C@H](CC[C@@H]4[C@@]5(C)CC[C@H](OC(=O)C(C)C)C(C)(C)[C@@H]5CC[C@]43C)[C@@H]12
selectivity ratio [4]: > 13.5
CC50 at 72 h [1]: > 400 µM
IC50 (Plasmodium falciparum [2]): 29.6 µM
CC50 at 72 h [3]: > 400 µM

C[C@H]1[C@H](C)CC[C@]2(C(=O)n3ccnc3)CC[C@]3(C)C(=CC[C@@H]4[C@@]5(C)CCC(=O)C(C)(C)[C@@H]5CC[C@]43C)[C@H]12
selectivity ratio [4]: > 44.1
CC50 at 72 h [1]: > 400 µM
IC50 (Plasmodium falciparum [2]): 9.07 µM
CC50 at 72 h [3]: > 400 µM

C=C(C)[C@@H]1CC[C@]2(C(=O)OC)CC[C@]3(C)[C@H](CC[C@@H]4[C@@]5(C)CC[C@H](OC(C)=O)C(C)(C)[C@@H]5CC[C@]43C)[C@@H]12
CC50 at 72 h [1]: > 400 µM
IC50 (Plasmodium falciparum [2]): > 100 µM
CC50 at 72 h [3]: > 400 µM

CC(=O)O[C@H]1CC[C@]2(C)[C@H]3CC=C4[C@@H]5[C@@H](C)[C@H](C)CC[C@]5(C(=O)O)CC[C@@]4(C)[C@]3(C)CC[C@H]2C1(C)C [O-ACETYLURSOLIC ACID]
selectivity ratio [4]: > 44
CC50 at 72 h [1]: > 400 µM
IC50 (Plasmodium falciparum [2]): 9.08 µM
CC50 at 72 h [3]: > 400 µM

C=C(C)[C@@H]1CC[C@]2(C(=O)n3ccnc3)CC[C@]3(C)[C@H](CC[C@@H]4[C@@]5(C)CC[C@H](OC(=O)CCC)C(C)(C)[C@@H]5CC[C@]43C)[C@@H]12
selectivity ratio [4]: > 6.94
CC50 at 72 h [1]: > 400 µM
IC50 (Plasmodium falciparum [2]): 57.6 µM
CC50 at 72 h [3]: > 400 µM

CCCC(=O)O[C@H]1CC[C@]2(C)[C@H]3CC=C4[C@@H]5[C@@H](C)[C@H](C)CC[C@]5(C(=O)O)CC[C@@]4(C)[C@]3(C)CC[C@H]2C1(C)C
selectivity ratio [4]: > 30
Activity_index (Plasmodium falciparum [5]): 7
CC50 at 72 h [1]: > 400 µM
CI (Plasmodium falciparum [6]): 1.05
IC50 (Plasmodium falciparum [2]): 13.3 µM
CC50 at 72 h [3]: > 400 µM

C[C@H]1[C@H](C)CC[C@]2(C(=O)O)CC[C@]3(C)C(=CC[C@@H]4[C@@]5(C)CCC(=O)C(C)(C)[C@@H]5CC[C@]43C)[C@H]12 [URSONIC ACID]
selectivity ratio [4]: > 16.5
CC50 at 72 h [1]: > 400 µM
IC50 (Plasmodium falciparum [2]): 24.3 µM
CC50 at 72 h [3]: > 400 µM

C=C(C)[C@@H]1CC[C@]2(C(=O)O)CC[C@]3(C)[C@H](CC[C@@H]4[C@@]5(C)CCC(=O)C(C)(C)[C@@H]5CC[C@]43C)[C@@H]12 [BETUNOLIC ACID]
selectivity ratio [4]: 19.1
CC50 at 72 h [1]: > 400 µM
IC50 (Plasmodium falciparum [2]): 7.87 µM
CC50 at 72 h [3]: 150 µM

C=C(C)[C@@H]1CC[C@]2(C(=O)O)CC[C@]3(C)[C@H](CC[C@@H]4[C@@]5(C)CC[C@H](O)C(C)(C)[C@@H]5CC[C@]43C)[C@@H]12 [BETULINIC ACID]
selectivity ratio [4]: > 31.4
CC50 at 72 h [1]: > 400 µM
IC50 (Plasmodium falciparum [2]): 12.8 µM
CC50 at 72 h [3]: > 400 µM

C=C(C)[C@@H]1CC[C@]2(C(=O)OC)CC[C@]3(C)[C@H](CC[C@@H]4[C@@]5(C)CC[C@H](OC(=O)CCC)C(C)(C)[C@@H]5CC[C@]43C)[C@@H]12
CC50 at 72 h [1]: > 400 µM
IC50 (Plasmodium falciparum [2]): > 100 µM
CC50 at 72 h [3]: > 400 µM

CC(=O)O[C@H]1CC[C@]2(C)[C@H]3CC=C4[C@@H]5[C@@H](C)[C@H](C)CC[C@]5(C(=O)n5ccnc5)CC[C@@]4(C)[C@]3(C)CC[C@H]2C1(C)C
selectivity ratio [4]: > 7.9
CC50 at 72 h [1]: > 400 µM
IC50 (Plasmodium falciparum [2]): 50.6 µM
CC50 at 72 h [3]: > 400 µM

C=C(C)[C@@H]1CC[C@]2(C(=O)n3ccnc3)CC[C@]3(C)[C@H](CC[C@@H]4[C@@]5(C)CC[C@H](OC(C)=O)C(C)(C)[C@@H]5CC[C@]43C)[C@@H]12
selectivity ratio [4]: > 44.9
CC50 at 72 h [1]: > 400 µM
IC50 (Plasmodium falciparum [2]): 8.9 µM
CC50 at 72 h [3]: > 400 µM

C[C@@H]1CC[C@H]2[C@@H](C)C(=O)O[C@@H]3O[C@@]4(C)CC[C@@H]1[C@]32OO4 [ARTEMISININ]
IC50 (Plasmodium falciparum [2]): 0.0163 µM

COC(=O)[C@]12CC[C@@H](C)[C@H](C)[C@H]1C1=CC[C@@H]3[C@@]4(C)CCC(=O)C(C)(C)[C@@H]4CC[C@@]3(C)[C@]1(C)CC2
CC50 at 72 h [1]: > 400 µM
IC50 (Plasmodium falciparum [2]): > 100 µM
CC50 at 72 h [3]: > 400 µM

C=C(C)[C@@H]1CC[C@]2(C(=O)O)CC[C@]3(C)[C@H](CC[C@@H]4[C@@]5(C)CC[C@H](OC(C)=O)C(C)(C)[C@@H]5CC[C@]43C)[C@@H]12
selectivity ratio [4]: > 6.11
CC50 at 72 h [1]: > 400 µM
IC50 (Plasmodium falciparum [2]): 65.5 µM
CC50 at 72 h [3]: > 400 µM

CC(C)C(=O)O[C@H]1CC[C@]2(C)[C@H]3CC=C4[C@@H]5[C@@H](C)[C@H](C)CC[C@]5(C(=O)O)CC[C@@]4(C)[C@]3(C)CC[C@H]2C1(C)C
CC50 at 72 h [1]: > 400 µM
IC50 (Plasmodium falciparum [2]): > 100 µM
CC50 at 72 h [3]: > 400 µM

COC(=O)[C@]12CC[C@@H](C)[C@H](C)[C@H]1C1=CC[C@@H]3[C@@]4(C)CC[C@H](OC(C)=O)C(C)(C)[C@@H]4CC[C@@]3(C)[C@]1(C)CC2
CC50 at 72 h [1]: > 400 µM
IC50 (Plasmodium falciparum [2]): > 100 µM
CC50 at 72 h [3]: > 400 µM

CCCC(=O)O[C@H]1CC[C@]2(C)[C@H]3CC=C4[C@@H]5[C@@H](C)[C@H](C)CC[C@]5(C(=O)n5ccnc5)CC[C@@]4(C)[C@]3(C)CC[C@H]2C1(C)C
selectivity ratio [4]: > 38.5
CC50 at 72 h [1]: > 400 µM
IC50 (Plasmodium falciparum [2]): 10.4 µM
CC50 at 72 h [3]: > 400 µM

C=C(C)[C@@H]1CC[C@]2(C(=O)O)CC[C@]3(C)[C@H](CC[C@@H]4[C@@]5(C)CC[C@H](OC(=O)C(C)C)C(C)(C)[C@@H]5CC[C@]43C)[C@@H]12
selectivity ratio [4]: > 33
CC50 at 72 h [1]: > 400 µM
IC50 (Plasmodium falciparum [2]): 12.1 µM
CC50 at 72 h [3]: > 400 µM

C[C@H]1[C@H](C)CC[C@]2(C(=O)O)CC[C@]3(C)C(=CC[C@@H]4[C@@]5(C)CC[C@H](O)C(C)(C)[C@@H]5CC[C@]43C)[C@H]12 [URSOLIC ACID]
selectivity ratio [4]: 2.24
CC50 at 72 h [1]: 99.9 µM
IC50 (Plasmodium falciparum [2]): 50.6 µM
CC50 at 72 h [3]: 114 µM

C=C(C)[C@@H]1CC[C@]2(C(=O)OC)CC[C@]3(C)[C@H](CC[C@@H]4[C@@]5(C)CCC(=O)C(C)(C)[C@@H]5CC[C@]43C)[C@@H]12 [METHYL BETULONATE]
CC50 at 72 h [1]: > 400 µM
IC50 (Plasmodium falciparum [2]): > 100 µM
CC50 at 72 h [3]: > 400 µM

C=C(C)[C@@H]1CC[C@]2(C(=O)OC)CC[C@]3(C)[C@H](CC[C@@H]4[C@@]5(C)CC[C@H](OC(=O)C(C)C)C(C)(C)[C@@H]5CC[C@]43C)[C@@H]12
CC50 at 72 h [1]: > 400 µM
IC50 (Plasmodium falciparum [2]): > 100 µM
CC50 at 72 h [3]: > 400 µM

C=C(C)[C@@H]1CC[C@]2(C(=O)n3ccnc3)CC[C@]3(C)[C@H](CC[C@@H]4[C@@]5(C)CCC(=O)C(C)(C)[C@@H]5CC[C@]43C)[C@@H]12
selectivity ratio [4]: > 76.8
CC50 at 72 h [1]: > 400 µM
IC50 (Plasmodium falciparum [2]): 5.2 µM
CC50 at 72 h [3]: > 400 µM

COC(=O)[C@]12CC[C@@H](C)[C@H](C)[C@H]1C1=CC[C@@H]3[C@@]4(C)CC[C@H](OC(=O)C(C)C)C(C)(C)[C@@H]4CC[C@@]3(C)[C@]1(C)CC2
CC50 at 72 h [1]: > 400 µM
IC50 (Plasmodium falciparum [2]): > 100 µM
CC50 at 72 h [3]: > 400 µM

CC(C)C(=O)O[C@H]1CC[C@]2(C)[C@H]3CC=C4[C@@H]5[C@@H](C)[C@H](C)CC[C@]5(C(=O)n5ccnc5)CC[C@@]4(C)[C@]3(C)CC[C@H]2C1(C)C
selectivity ratio [4]: > 29.4
CC50 at 72 h [1]: > 400 µM
IC50 (Plasmodium falciparum [2]): 13.6 µM
CC50 at 72 h [3]: > 400 µM
